# Screening results (PubChem)
# Hits are enriched below; roughly 4.9% of the tested compounds scored in any of these assays.
# STAT3 blocker = inhibitors of IL-6 induced STAT3 signaling; U3A cells, IL-6 STAT3-luciferase reporter, luminescence; host cell line lacks STAT1; inhibition, % at 5.5 µM; hit rate 0.89% among 190,000; AID 862;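 active means inhibition above the mean inhibition across all screened compounds plus 3 SD, cut at about 44% in these data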;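 further: 0% = DMSO only wells and 100% = 100 µM nifuroxazide control wells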
# STAT1 act-1 = activators of IFN-gamma induced STAT1 signaling; hit rate 2.6% among 200,000; NIH 3T3 STAT1-luciferase reporter, luminescence; 100% = IFN-gamma alone, no compound; AID 932; activation (% of control), % at 5.5 µM;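 active means activation above the screen-wide mean activation plus 3 SD, cut at about 130% in these data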;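 further: raw ratio to IFN-gamma control signal so 100% means no change and 0% no light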
# STAT1 inh = inhibitors of IFN-gamma induced STAT1 signaling | NIH 3T3 STAT1-luciferase reporter, luminescence | hit rate 0.35% among 200,000 | AID 920 | inhibition, % at 5.5 µM;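 active means inhibition above a set limit, the mean inhibition across all tested compounds plus 3 SD, cut at about 34% in these data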;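 further: 0% = IFN-gamma with DMSO and 100% = IFN-gamma with 300 µM nifuroxazide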
# STAT3 act-1 = activators of IL-6 induced STAT3 signaling; hit rate 0.91% among 190,000; activation (% of control), % at 5.6 µM; AID 871; U3A cells, IL-6 STAT3-luciferase reporter, luminescence; 100% = signal with IL-6 EC80 alone;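 active means activation above the screen-wide mean of compound activation plus 3 SD, cut at about 130% in these data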;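 further: 0% = background luminescence of wells with medium and substrate only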
#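 Material: STAT3-luciferase reporter U3A cells. Controls: IL-6-treated wells, 100% activation. Read-out: % activation versus median of IL-6-stimulated wells. Probe or stimulus: IL-6 stimulus at 33 ng/mL final. Timing: compound 1 h, then IL-6 6 h at 37 °C. Signal: reporter luminescence signal.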
# APP 5'UTR act = activates APP 5'UTR luciferase reporter | SH-SY5Y APP 5'UTR luciferase reporter, luminescence; zero percent = DMSO vehicle wells | activation, % at 2 µM | hit rate 1% among 190,000 | AID 1276;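 active means activation above a set limit, based on mean plus 3 SD of controls, cut at about 140% in these data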
# NF-kB expr up = raises NF-kB expression in human neuronal cells. NF-kB reporter expression; stronger effect = higher value. fold change at 12.5 µM. hit rate 1.6% among 190,000. AID 1239; in the data active means fold change above about 3.3
# STAT3 act-2 = confirmation of STAT3 signaling activators. AID 1267. hit rate 64% among 1,200. shares compounds with STAT3 act-1. U3A STAT3-luciferase reporter, IL-6 potentiation, luminescence; U3A cells lack STAT1; 100 means same as IL-6 alone. potentiation (% of control), % at 5.7 µM;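 active means percent activation of the STAT3 luciferase reporter above a set limit taken from the earlier primary screen, cut at about 130% in these data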;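 further: 0% = background signal of medium plus substrate and 100% = median of IL-6 with DMSO wells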
# NFkB act 2 = NF-kappaB activation in STAT3 activator counter-screen | hit rate 11% among 1,200 | shares compounds with STAT3 act-1 | activation (% of control), % at 5.7 µM | human cells, NF-kappaB reporter activation; in the data active means activation above about 120%;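 further: reporter induced by TNF-alpha stimulation; 100% = median of stimulated DMSO wells and 0% = no signal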
# STAT1 act-2 = STAT1 activation in STAT3 activator counter-screen; shares compounds with STAT3 act-1; NIH 3T3 STAT1-luciferase reporter, IFN-gamma, luminescence; activation (% of control), % at 5.7 µM; hit rate 13% among 1,200; AID 1318;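 active means activation above the solvent-only control well mean plus 3 SD, set per screening run, cut at about 120% in these data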;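 further: 100% = IFN-gamma with DMSO median signal so 100% means no change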
# The depositor's hits bear a star; x = no result shown.
SMILES,STAT3 blocker,STAT1 act-1,STAT1 inh,STAT3 act-1,APP 5'UTR act,NF-kB expr up,STAT3 act-2,NFkB act 2,STAT1 act-2
CCn1cc(/C=N\NC(=O)C2(C)CC2(Cl)Cl)c(C)n1 (centres undefined),-8,106,-6,106,45,1.1,x,x,x
CCOC(=O)CC1C(=O)NCCN1C(=O)c1cc2c(=O)n3cccc(C)c3nc2s1 (centres undefined),-73,99,2,164*,7,1.1,139*,105,99
CCN(C(=O)/C=C/c1ccc2c(c1)OCO2)c1ccccc1,20,109,-10,86,-2,1.5,x,x,x
Cc1cc(-c2ccc(Br)s2)nc(-n2cccc2)n1,-38,95,2,136*,12,1.3,130,99,86
O=[N+]([O-])c1ccc(/C=C2\CCC(C3=CCCC3)=C2N2CCOCC2)cc1,5,105,-5,98,11,0.64,x,x,x
Cc1cccc(Nc2nnc(SCC(=O)c3ccc(Br)s3)s2)c1C,10,98,2,93,-13,1,x,x,x
CN1CCN(C(=O)c2ccc(CS(=O)(=O)c3c(Cl)cccc3Cl)o2)CC1,3,106,-7,102,-3,0.96,x,x,x
CCOC(=O)C1=C(COC(=O)C2(C)CC2(Cl)Cl)NC(=O)NC1c1ccccc1 (centres undefined),0,96,5,101,-11,1,x,x,x
CCN(CC)P(=O)(Nc1ccc(C)cc1Br)c1ccc(N(C)C)cc1NC(=O)c1ccco1 (centres undefined),-58,103,-4,150*,8,0.65,144*,103,111
CCOc1ccc(/C=C/[N+](=O)[O-])c2ccccc12,-36,105,-5,137*,3,1.6,121,118,101
Cc1ccc(-c2noc(-c3cc4ccccc4oc3=O)n2)cc1,13,100,0,97,-3,1.4,x,x,x
CCS(=O)(=O)Nc1c(C(=O)OC)[nH]c2ccccc12,-42,86,15,139*,6,1.2,119,97,92
CCCCN(C)C(=O)c1c[nH]c2ccc(S(=O)(=O)N3CCOCC3)cc2c1=O,-8,106,-6,107,-1,1.1,x,x,x
COc1ccccc1CN1C[C@@H]2C[C@@H](c3cccc(C)c3)N3CCC[C@@]23C1=O,7,90,9,98,24,1,x,x,x
Cc1ccoc1C(=O)N1CCCCC1C(=O)O (centres undefined),14,95,5,98,24,1.4,x,x,x
CCc1ccc2[nH]c(=O)c(C(c3nnnn3CCOC)N3CCN(c4ccccc4)CC3)cc2c1 (centres undefined),6,106,-6,102,7,1.1,x,x,x
Cc1ccc(NP(=O)(c2ccc(N(C)C)cc2NC(=O)c2cccs2)N2CCOCC2)cc1 (centres undefined),-53,99,1,139*,13,1.2,135*,101,101
Cc1ccccc1N1CCN(Cc2c[nH]c3ccccc23)CC1,-41,95,6,143*,-15,1.5,137*,99,96
Cc1ccc(C(=O)/C=C/c2ccccc2[N+](=O)[O-])cc1,-36,120,-24,138*,35,0.92,162*,121*,125*
COC(=O)c1ccccc1OCCOc1ccccc1C(=O)OC,-2,100,-1,106,-3,1.2,x,x,x
O=C(NC(=S)Nc1ccccc1N1CCCC1)c1ccc(F)cc1,-39,91,8,145*,-5,1.1,149*,104,91
CCOC(=O)CSc1ncnc2c1cnn2-c1ccccc1,-38,103,-4,138*,-11,1.2,91,101,96
O=C(COC(=O)/C=C/c1ccccc1[N+](=O)[O-])NCC(F)(F)F,-63,80,21,150*,6,1.1,163*,104,101
O=c1c(Cl)c(N/N=C/c2ccc(Br)cc2)cnn1-c1ccccc1,-55,110,-11,150*,5,0.99,126,101,102
COCCn1c(C)cc(C(=O)Cn2nc(C(=O)O)c3ccccc3c2=O)c1C,15,128,-30,92,44,1.7,x,x,x
SMILES,STAT3 blocker,STAT1 act-1,STAT1 inh,STAT3 act-1,APP 5'UTR act,NF-kB expr up,STAT3 act-2,NFkB act 2,STAT1 act-2
O=S(=O)(c1ccc(Br)cc1)N1CCN(c2cc(-c3ccccc3)nc3ncnn23)CC1,-46,102,-1,146*,-13,0.8,108,99,96
Cn1nc(-c2ccc(Cl)cc2)c2cc(C(=O)N3CCN(c4ccccc4)CC3)sc21,-42,93,8,138*,10,0.74,143*,105,102
COc1ccc(N2C(=O)c3ccccc3NC23CCC(C)CC3)cc1 (centres undefined),-11,107,-8,109,-3,2,x,x,x
O=C1NC2=C(CCc3ccccc32)C(c2ccccc2)N1 (centres undefined),-50,99,1,148*,15,1.2,101,100,98
O=C(Nc1ccccc1N1CCCC1)c1cc2ccccc2o1,-60,123,-25,152*,90,1.5,140*,124*,134*
CCOC(=O)c1[nH]c2ccccc2c1NC(=O)CC(C)(C)C,-73,74,28,164*,-5,0.95,159*,106,89
O=C(Nc1ccccc1O)c1csc2c1CCCC2,-55,105,-8,151*,79,2.2,149*,118,97
COc1ccc(N(C(=O)Cc2cccs2)C(C(=O)NC2CCCCC2)c2cccn2C)cc1OC (centres undefined),4,96,1,99,-19,0.79,x,x,x
Oc1c(Cl)cc(Cl)cc1C1=NNC(c2ccc(Cl)cc2)C1 (centres undefined),-40,100,-1,152*,48,1,147*,107,98
CCOC(=O)c1ccc(NC(=O)CN2C(=O)CSC(C)C2=O)cc1 (centres undefined),-9,113,-15,105,-5,0.9,x,x,x
CC(=O)c1nnn(-c2ccc([N+](=O)[O-])cc2C)c1C,3,107,-9,99,8,1.3,x,x,x
O=c1oc2ccccc2cc1-c1nc(-c2cccs2)cs1,-70,113,-20,159*,x,1.3,117,116,116
Nc1nonc1C(=O)N/N=C/c1ccncc1,5,118,-17,100,-16,1.3,x,x,x
CCc1ccccc1NC(=O)CCCSc1nc2ccccc2s1,-14,108,-9,108,10,1,x,x,x
O=c1[nH]c2ccccc2cc1-c1nnn(-c2ccc(F)cc2)n1,x,125,-25,x,91,1.9,x,x,x
